According to ChEMBL document CHEMBL1141352, “Microbial transformation of cephalomannine by Luteibacter sp” (J Nat Prod, 2007):

Key:
Type in all cases: functional, cell-based
BGC-823 = assay: Cytotoxicity against human BGC823 cells by MTT assay
Outline: (§1)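 Cells kept in RPMI 1640 with 10% FBS, penicillin 100 units/mL and streptomycin 100 μg/mL, at 37 °C in humidified 5% CO2. Seeded at 1200 cells/well; compounds added after 24 h and incubated 96 h. Tested at 10^-5 to 10^-9 M (five concentrations) from DMSO stocks, with 0.1% DMSO final, in triplicate wells. Viability by MTT formazan absorbance at 570 nm.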

Bel-7402 = assay: Cytotoxicity against human Bel7402 cells by MTT assay; outline: as §1
A2780 = assay: Cytotoxicity against human A2780 cells by MTT assay; outline: as §1
HCT-8 = assay: Cytotoxicity against human HCT8 cells by MTT assay; outline: as §1
A549 = assay: Cytotoxicity against human A549 cells by MTT assay; outline: as §1

In the case of C/C=C(/C)C(=O)N[C@@H](c1ccccc1)[C@@H](O)C(=O)O[C@H]1C[C@@]2(O)[C@@H](OC(=O)c3ccccc3)[C@@H]3[C@]4(OC(C)=O)CO[C@@H]4C[C@@H](O)[C@@]3(C)C(=O)[C@H](O)C(=C1C)C2(C)C, the IC50 (BGC-823) is reported as 790 nM, the IC50 (Bel-7402) is reported as 3530 nM and the IC50 (A2780) is reported as 350 nM. The IC50 (HCT-8) was 2230 nM and the IC50 (A549) was 3240 nM.

With C/C=C(\C)C(=O)N[C@@H](c1ccccc1)[C@@H](O)C(=O)O[C@H]1C[C@@]2(O)[C@@H](OC(=O)c3ccccc3)[C@@H]3[C@]4(OC(C)=O)CO[C@@H]4C[C@H](O)[C@@]3(C)C(=O)[C@H](O)C(=C1C)C2(C)C the IC50 (BGC-823) was 100 nM, the IC50 (Bel-7402) was 2690 nM and the IC50 (A2780) was 90 nM. The IC50 (HCT-8) was 3290 nM and the IC50 (A549) was greater than 10000 nM.

CC(=O)O[C@H]1C(=O)[C@@]2(C)[C@H]([C@H](OC(=O)c3ccccc3)[C@]3(O)C[C@H](OC(=O)[C@H](O)[C@@H](NC(=O)c4ccccc4)c4ccccc4)C(C)=C1C3(C)C)[C@]1(OC(C)=O)CO[C@@H]1C[C@@H]2O [PACLITAXEL] showed an IC50 (BGC-823) of 7 nM, an IC50 (Bel-7402) of 100 nM and an IC50 (A2780) of 6.3 nM. It also gave an IC50 (HCT-8) of 37 nM and an IC50 (A549) of 19 nM.

CC(=O)O[C@H]1C(=O)[C@]2(C)[C@@H](O[C@H]3OC[C@@H](O)[C@H](O)[C@H]3O)C[C@H]3OC[C@@]3(OC(C)=O)[C@H]2[C@H](OC(=O)c2ccccc2)[C@]2(O)C[C@H](O)C(C)=C1C2(C)C gave an IC50 (BGC-823) greater than 10000 nM, an IC50 (Bel-7402) greater than 10000 nM and an IC50 (A2780) greater than 10000 nM. The IC50 (HCT-8) was greater than 10000 nM and the IC50 (A549) was greater than 10000 nM.

C/C=C(\C)C(=O)N[C@@H](c1ccccc1)[C@@H](O)C(=O)O[C@H]1C[C@@]2(O)[C@@H](OC(=O)c3ccccc3)[C@@H]3[C@]4(OC(C)=O)CO[C@@H]4C[C@H](O)[C@@]3(C)C(=O)[C@H](OC(C)=O)C(=C1C)C2(C)C [CEPHALOMANNINE] gave an IC50 (BGC-823) of 100 nM, an IC50 (Bel-7402) of 920 nM and an IC50 (A2780) of 100 nM. For the same compound, the IC50 (HCT-8) was 310 nM and the IC50 (A549) was 100 nM.

C/C=C(/C)C(=O)N[C@@H](c1ccccc1)[C@@H](O)C(=O)O[C@H]1C[C@@]2(O)[C@@H](OC(=O)c3ccccc3)[C@@H]3[C@]4(OC(C)=O)CO[C@@H]4C[C@@H](O)[C@@]3(C)C(=O)[C@H](OC(C)=O)C(=C1C)C2(C)C gave an IC50 (BGC-823) of 90 nM, an IC50 (Bel-7402) of 690 nM and an IC50 (A2780) of 70 nM. It also gave an IC50 (HCT-8) of 230 nM and an IC50 (A549) of 90 nM.

Compound CC(=O)O[C@@]12CO[C@@H]1C[C@@H](O)[C@@]1(C)C(=O)C(=O)C3=C(C)[C@@H](O)C[C@@](O)([C@@H](OC(=O)c4ccccc4)[C@H]21)C3(C)C has an IC50 (BGC-823) of 1380 nM, an IC50 (Bel-7402) greater than 10000 nM and an IC50 (A2780) of 4890 nM. The IC50 (HCT-8) was greater than 10000 nM and the IC50 (A549) was greater than 10000 nM.

CCC(C)C(=O)N[C@@H](c1ccccc1)[C@@H](O)C(=O)O[C@H]1C[C@@]2(O)[C@@H](OC(=O)c3ccccc3)[C@@H]3[C@]4(OC(C)=O)CO[C@@H]4C[C@@H](O)[C@@]3(C)C(=O)[C@H](OC(C)=O)C(=C1C)C2(C)C (stereo not given in full) showed an IC50 (BGC-823) of 530 nM, an IC50 (Bel-7402) of 3300 nM and an IC50 (A2780) of 650 nM. For the same compound, the IC50 (HCT-8) was 1570 nM and the IC50 (A549) was 2240 nM.
